From ChEMBL document CHEMBL1157693, “Microwave assisted synthesis and antimicrobial activity of 2-quinoxalinone-3-hydrazone derivatives” (2010)
≈ marks a conversion by molar mass, not a printed value. Calls of active or inactive are those of the source. No cut-off for these calls is given here.

Columns and labels:
Type in all cases: functional
Staphylococcus aureus [1] = experiment: Antibacterial activity against Staphylococcus aureus NCIB 8588 after 24 hrs by agar well diffusion method; for IZ: test concentration or dose not given here
Method in brief: (§1)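 Agar well diffusion. Clinical isolates were first checked for viability, then grown in nutrient broth for 8 h at 37 °C. About 0.2 ml of broth culture was mixed into 18 ml molten diagnostic sensitivity test agar cooled to 45 °C and poured into plates. Compounds in DMSO went into bored wells, with streptomycin as reference. Plates stood 1 h for diffusion, then were incubated upright at 37 °C for 24 h. Clear inhibition zones were read in mm.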

Escherichia coli [2] = experiment: Antibacterial activity against Escherichia coli NCIB 86 after 24 hrs by agar well diffusion method; method in brief: as §1; for IZ: test concentration or dose not given here
Pseudomonas fluorescens = experiment: Antibacterial activity against Pseudomonas fluorescens NCIB 3756 after 24 hrs by agar well diffusion method; method in brief: as §1; for IZ: test concentration or dose not given here
Klebsiella pneumoniae [3] = experiment: Antibacterial activity against Klebsiella pneumoniae NCIB 418 after 24 hrs by agar well diffusion method; method in brief: as §1; for IZ: test concentration or dose not given here
Bacillus subtilis [4] = experiment: Antibacterial activity against Bacillus subtilis NCIB 3610 after 24 hrs by agar well diffusion method; method in brief: as §1; for IZ: test concentration or dose not given here
Bacillus cereus [5] = experiment: Antibacterial activity against Bacillus cereus NCIB 6349 after 24 hrs by agar well diffusion method; method in brief: as §1; for IZ: test concentration or dose not given here
Shigella dysenteriae [6] = experiment: Antibacterial activity against Shigella dysenteriae after 24 hrs by agar well diffusion method
Pseudomonas aeruginosa = experiment: Antibacterial activity against Pseudomonas aeruginosa NCIB 950 after 24 hrs by agar well diffusion method; method in brief: as §1; for IZ: test concentration or dose not given here
Candida albicans = experiment: Antifungal activity against Candida albicans after 3 days by agar well diffusion method
Bacillus anthracis [7] = experiment: Antibacterial activity against Bacillus anthracis after 72 hrs
[8] = system: Geobacillus stearothermophilus; experiment: Antibacterial activity against Bacillus stearothermophilus NCIB 8222 after 72 hrs; conditions: NCIB 8222, 72 h
Method in brief: (§2)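 MIC by the Russell and Furr method, run on selected Gram-positive and Gram-negative strains. Once the agar had set and its surface had dried, nutrient agar plates were streaked with overnight broth cultures. They were incubated at 37 °C for up to 72 h and scored for presence or absence of growth.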

Bacillus subtilis [9] = experiment: Antibacterial activity against Bacillus subtilis NCIB 3610 after 72 hrs; conditions: NCIB 3610, 72 h; method in brief: as §2
Bacillus cereus [10] = experiment: Antibacterial activity against Bacillus cereus NCIB 6349 after 72 hrs; conditions: NCIB 6349, 72 h; method in brief: as §2
Staphylococcus aureus [11] = experiment: Antibacterial activity against Staphylococcus aureus NCIB 8588 after 72 hrs; method in brief: as §2
Escherichia coli [12] = experiment: Antibacterial activity against Escherichia coli NCIB 86 after 72 hrs; method in brief: as §2
Klebsiella pneumoniae [13] = experiment: Antibacterial activity against Klebsiella pneumoniae NCIB 418 after 72 hrs; method in brief: as §2
Shigella dysenteriae [14] = experiment: Antibacterial activity against Shigella dysenteriae after 72 hrs
Method in brief: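 MIC by agar dilution: compound-containing nutrient agar was set and surface-dried, then streaked with overnight broth culture of the clinical isolate. Incubated at 37 °C for up to 72 h and scored for presence or absence of growth. Streptomycin was the reference.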

Bacillus anthracis [15] = experiment: Antibacterial activity against Bacillus anthracis after 24 hrs by agar well diffusion method
[16] = system: Geobacillus stearothermophilus; experiment: Antibacterial activity against Bacillus stearothermophilus NCIB 8222 after 24 hrs by agar well diffusion method; method in brief: as §1; for IZ: test concentration or dose not given here

| Compound | inhibition zone (IZ) (Staphylococcus aureus [1]) | inhibition zone (IZ) (Escherichia coli [2]) | inhibition zone (IZ) (Pseudomonas fluorescens) | inhibition zone (IZ) (Klebsiella pneumoniae [3]) | inhibition zone (IZ) (Bacillus subtilis [4]) | inhibition zone (IZ) (Bacillus cereus [5]) | inhibition zone (IZ) (Shigella dysenteriae [6]) | inhibition zone (IZ) (Pseudomonas aeruginosa) | inhibition zone (IZ) (Candida albicans) | MIC (Bacillus anthracis [7]) [µg/mL] | MIC [8] [µg/mL] | MIC (Bacillus subtilis [9]) [µg/mL] | MIC (Bacillus cereus [10]) [µg/mL] | MIC (Staphylococcus aureus [11]; NCIB 8588, 72 h) [µg/mL] | MIC (Escherichia coli [12]; NCIB 86, 72 h) [µg/mL] | MIC (Klebsiella pneumoniae [13]; NCIB 418, 72 h) [µg/mL] | MIC (Shigella dysenteriae [14]) | inhibition zone (IZ) (Bacillus anthracis [15]) | inhibition zone (IZ) [16] | further results |
| --- | --- | --- | --- | --- | --- | --- | --- | --- | --- | --- | --- | --- | --- | --- | --- | --- | --- | --- | --- | --- |
| O=c1[nH]c2ccccc2nc1N/N=C1\CCCCC1Cl (stereo not drawn) | 12 mm | 12 mm | 9 mm | 13 mm | 16 mm | 12 mm | 0 mm | 0 mm | 15 mm | 31.3 (≈ 108 µM) | 31.3 (≈ 108 µM) | 15.6 (≈ 53.7 µM) | 31.3 (≈ 108 µM) | 62.5 (≈ 215 µM) | 62.5 (≈ 215 µM) | 31.3 (≈ 108 µM) | inactive | 14 mm | 14 mm |  |
| CC(C)=NNc1nc2ccccc2[nH]c1=O | 12 mm | 30 mm | 0 mm | 12 mm | 30 mm | 24 mm | 13 mm | 0 mm | 31 mm | 62.5 (≈ 289 µM) | 7.8 (≈ 36.1 µM) | 7.8 (≈ 36.1 µM) | 15.6 (≈ 72.1 µM) | 62.5 (≈ 289 µM) | 7.8 (≈ 36.1 µM) | 15.6 (≈ 72.1 µM) | 31.3 µg/mL (≈ 145 µM) | 14 mm | 30 mm |  |
| C/C(=N\Nc1nc2ccccc2[nH]c1=O)c1cc2cc(Br)ccc2oc1=O | 14 mm | 18 mm | 0 mm | 18 mm | 30 mm | 15 mm | 0 mm | 0 mm | 21 mm | 62.5 (≈ 147 µM) | 7.8 (≈ 18.3 µM) | 7.8 (≈ 18.3 µM) | 62.5 (≈ 147 µM) | 62.5 (≈ 147 µM) | 62.5 (≈ 147 µM) | 62.5 (≈ 147 µM) | inactive | 16 mm | 29 mm |  |
| CC/C(C)=N\Nc1nc2ccccc2[nH]c1=O | 19 mm | 21 mm | 0 mm | 19 mm | 16 mm | 25 mm | 0 mm | 0 mm | 22 mm | 62.5 (≈ 271 µM) | 31.3 (≈ 136 µM) | 31.3 (≈ 136 µM) | 7.8 (≈ 33.9 µM) | 15.6 (≈ 67.7 µM) | 31.3 (≈ 136 µM) | 62.5 (≈ 271 µM) | inactive | 12 mm | 17 mm |  |
| CC1CCCC/C1=N\Nc1nc2ccccc2[nH]c1=O (stereo not drawn) | 19 mm | 12 mm | 13 mm | 15 mm | 12 mm | 13 mm | 0 mm | 0 mm | 14 mm | 15.6 (≈ 57.7 µM) | 7.8 (≈ 28.9 µM) | 62.5 (≈ 231 µM) | 15.6 (≈ 57.7 µM) | 7.8 (≈ 28.9 µM) | 31.3 (≈ 116 µM) | 7.8 (≈ 28.9 µM) | inactive | 16 mm | 25 mm |  |
| NNc1nc2ccccc2[nH]c1=O | 24 mm | 25 mm | 0 mm | 10 mm | 20 mm | 28 mm | 22 mm | 15 mm | 18 mm | 15.6 (≈ 88.5 µM) | 15.6 (≈ 88.5 µM) | 15.6 (≈ 88.5 µM) | 15.6 (≈ 88.5 µM) | 125 (≈ 710 µM) | 15.6 (≈ 88.5 µM) | 125 (≈ 710 µM) | 125 µg/mL (≈ 710 µM) | 24 mm | 15 mm |  |
| O=C1Nc2ccc(Cl)cc2/C1=N/Nc1nc2ccccc2[nH]c1=O | 25 mm | 19 mm | 0 mm | 20 mm | 20 mm | 28 mm | 10 mm | 0 mm | 18 mm | 15.6 (≈ 45.9 µM) | 7.8 (≈ 23 µM) | 15.6 (≈ 45.9 µM) | 7.8 (≈ 23 µM) | 7.8 (≈ 23 µM) | 15.6 (≈ 45.9 µM) | 7.8 (≈ 23 µM) | 62.5 µg/mL (≈ 184 µM) | 20 mm | 24 mm |  |
| O=c1[nH]c2ccccc2nc1NN=C1CCCC1 | 0 mm | 17 mm | 10 mm | 14 mm | 12 mm | 20 mm | 12 mm | 0 mm | 29 mm | 125 (≈ 516 µM) | 62.5 (≈ 258 µM) | 31.3 (≈ 129 µM) | 15.6 (≈ 64.4 µM) |  | 31.3 (≈ 129 µM) | 15.6 (≈ 64.4 µM) | 62.5 µg/mL (≈ 258 µM) | 10 mm | 14 mm | MIC (Staphylococcus aureus [11]): inactive |
| CC12CCC(C/C1=N\Nc1nc3ccccc3[nH]c1=O)C2(C)C (stereo not drawn) | 11 mm | 18 mm | 0 mm | 16 mm | 16 mm | 10 mm | 0 mm | 13 mm | 21 mm | 125 (≈ 403 µM) | 31.3 (≈ 101 µM) | 15.6 (≈ 50.3 µM) | 62.5 (≈ 201 µM) | 62.5 (≈ 201 µM) | 15.6 (≈ 50.3 µM) | 31.3 (≈ 101 µM) | inactive | 5 mm | 14 mm |  |
| CN[C@@H]1[C@H](O[C@H]2[C@H](O[C@H]3[C@H](O)[C@@H](O)[C@H](N=C(N)N)[C@@H](O)[C@@H]3N=C(N)N)O[C@@H](C)[C@]2(O)C=O)O[C@@H](CO)[C@H](O)[C@H]1O [STREPTOMYCIN] | 21 mm | 0 mm | 30 mm | 0 mm | 20 mm | 28 mm | 22 mm | 0 mm | inactive | 31.3 (≈ 53.8 µM) | 7.8 (≈ 13.4 µM) | 15.6 (≈ 26.8 µM) | 7.8 (≈ 13.4 µM) | 7.8 (≈ 13.4 µM) |  |  | 15.6 µg/mL (≈ 26.8 µM) | 18 mm | 23 mm | MIC (Escherichia coli [12]): inactive; MIC (Klebsiella pneumoniae [13]): inactive |
| NYSTATIN | inactive | inactive | inactive | inactive | inactive | inactive | inactive | inactive |  |  |  |  |  |  |  |  |  | inactive | inactive |  |
| O=C1Nc2ccc(Br)cc2/C1=N/Nc1nc2ccccc2[nH]c1=O | 20 mm | 13 mm | 11 mm | 15 mm | 13 mm | 15 mm | 11 mm | 0 mm | 15 mm | 125 (≈ 325 µM) | 15.6 (≈ 40.6 µM) | 62.5 (≈ 163 µM) | 62.5 (≈ 163 µM) | 15.6 (≈ 40.6 µM) | 62.5 (≈ 163 µM) | 31.3 (≈ 81.5 µM) | 125 µg/mL (≈ 325 µM) | 8 mm | 22 mm |  |
| C/C(=N\Nc1nc2ccccc2[nH]c1=O)c1cc2ccccc2oc1=O | 15 mm | 30 mm | 0 mm | 20 mm | 32 mm | 20 mm | 0 mm | 0 mm | 29 mm | 62.5 (≈ 180 µM) | 31.3 (≈ 90.4 µM) | 7.8 (≈ 22.5 µM) | 31.3 (≈ 90.4 µM) | 31.3 (≈ 90.4 µM) | 31.3 (≈ 90.4 µM) | 31.3 (≈ 90.4 µM) | inactive | 18 mm | 28 mm |  |
